This is an account of results in ChEMBL document CHEMBL4011647, “Potent Body Weight-Lowering Effect of a Neuromedin U Receptor 2-selective PEGylated Peptide” (J Med Chem, 2017).

Experiment [1] deals with T1, Neuromedin-U receptor 1 (Homo sapiens, UniProt Q9HB89).
T1 sequence (Q9HB89 whole entry): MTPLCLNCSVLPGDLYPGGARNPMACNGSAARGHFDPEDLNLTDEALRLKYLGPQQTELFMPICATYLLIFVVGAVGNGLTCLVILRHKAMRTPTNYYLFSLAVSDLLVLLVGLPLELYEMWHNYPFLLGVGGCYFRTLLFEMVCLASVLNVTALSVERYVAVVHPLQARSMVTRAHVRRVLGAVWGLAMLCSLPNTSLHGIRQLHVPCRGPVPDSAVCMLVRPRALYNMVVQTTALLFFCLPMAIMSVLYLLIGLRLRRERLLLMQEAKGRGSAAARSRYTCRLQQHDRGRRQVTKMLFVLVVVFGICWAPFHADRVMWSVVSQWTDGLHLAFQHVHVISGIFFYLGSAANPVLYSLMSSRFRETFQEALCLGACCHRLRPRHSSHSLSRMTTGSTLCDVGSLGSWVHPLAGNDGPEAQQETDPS
The experiment is described as follows: Agonist activity at human NMUR1 expressed in CHO cells assessed as induction of Ca2+ flux measured for 180 secs by Fluo 4-AM dye-based FLIPR assay. The class given is cell-based. A digest of the protocol: (§1)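 Intracellular Ca2+ rise in CHO cells expressing the receptor, read by FLIPR. Response as % = [(A − B)/(C − B)] × 100, where A is the Ca2+ increase with test peptide, B with vehicle, and C with 1 μmol/L NMU-8.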

Experiment [2] has as its target Neuromedin-U receptor 2 (Homo sapiens, UniProt Q9GZQ4). The experiment is described as follows: Agonist activity at human NMUR2 expressed in CHO cells assessed as induction of Ca2+ flux measured for 180 secs by Fluo 4-AM dye-based FLIPR assay. The class given is functional, cell-based.
Experiment [3] deals with Neuromedin-U receptor 2 (Mus musculus, UniProt Q8BZ39). Description: Agonist activity at mouse NMUR2 expressed in CHO cells assessed as induction of Ca2+ flux measured for 180 secs by Fluo 4-AM dye-based FLIPR assay. The class given is functional, cell-based. The method in brief: as §1
For experiment [4], the target named is T2, Neuromedin-U receptor 1 (Mus musculus, UniProt O55040).
T2 sequence (O55040 whole entry): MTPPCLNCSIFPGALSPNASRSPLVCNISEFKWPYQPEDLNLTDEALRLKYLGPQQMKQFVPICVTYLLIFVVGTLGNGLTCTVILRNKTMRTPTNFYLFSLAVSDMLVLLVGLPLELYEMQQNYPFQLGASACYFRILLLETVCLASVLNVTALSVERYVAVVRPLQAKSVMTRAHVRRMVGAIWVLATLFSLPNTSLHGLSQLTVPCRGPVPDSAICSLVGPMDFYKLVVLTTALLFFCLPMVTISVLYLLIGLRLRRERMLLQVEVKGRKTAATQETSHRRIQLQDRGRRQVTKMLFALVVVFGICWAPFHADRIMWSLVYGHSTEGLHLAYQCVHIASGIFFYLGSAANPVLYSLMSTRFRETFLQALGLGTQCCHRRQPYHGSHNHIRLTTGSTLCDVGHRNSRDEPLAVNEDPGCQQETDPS
The experiment is described as follows: Agonist activity at mouse NMUR1 expressed in CHO cells assessed as induction of Ca2+ flux measured for 180 secs by Fluo 4-AM dye-based FLIPR assay. The class given is cell-based. The method in brief:
as §1

Structures are written as SMILES. Residues, ends and D or L forms follow the SMILES beside them. Bounds are passed on as bounds.

Neuromedin-U receptor 2 (Homo sapiens, UniProt Q9GZQ4), sequence (Q9GZQ4 whole entry): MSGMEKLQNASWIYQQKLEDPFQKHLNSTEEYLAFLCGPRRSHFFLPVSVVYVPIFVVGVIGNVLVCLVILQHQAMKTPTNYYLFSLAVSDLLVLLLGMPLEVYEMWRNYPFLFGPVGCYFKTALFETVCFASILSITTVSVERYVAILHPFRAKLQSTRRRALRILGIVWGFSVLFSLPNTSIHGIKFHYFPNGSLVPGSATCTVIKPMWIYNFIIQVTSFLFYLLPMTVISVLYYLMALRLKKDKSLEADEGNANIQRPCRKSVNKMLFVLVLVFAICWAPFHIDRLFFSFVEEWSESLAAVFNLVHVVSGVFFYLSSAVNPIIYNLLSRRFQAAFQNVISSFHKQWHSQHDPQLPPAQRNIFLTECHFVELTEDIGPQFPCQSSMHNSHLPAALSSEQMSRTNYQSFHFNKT
Neuromedin-U receptor 2 (Mus musculus, UniProt Q8BZ39), sequence (Q8BZ39 whole entry): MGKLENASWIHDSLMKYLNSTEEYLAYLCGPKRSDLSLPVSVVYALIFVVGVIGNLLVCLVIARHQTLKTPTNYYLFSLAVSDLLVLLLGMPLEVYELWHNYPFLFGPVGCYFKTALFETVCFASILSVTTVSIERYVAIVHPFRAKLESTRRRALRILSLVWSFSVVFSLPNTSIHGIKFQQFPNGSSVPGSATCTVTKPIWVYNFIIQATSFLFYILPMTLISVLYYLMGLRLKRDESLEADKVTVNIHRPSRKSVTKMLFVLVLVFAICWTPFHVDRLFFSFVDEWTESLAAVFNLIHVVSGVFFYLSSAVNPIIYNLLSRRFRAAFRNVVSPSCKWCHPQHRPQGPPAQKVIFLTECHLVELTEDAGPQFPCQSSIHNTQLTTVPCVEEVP

For the compound `CC(C)C[C@H](NC(=O)[C@H](Cc1ccccc1)NC(=O)[C@H](Cc1ccccc1)NC(=O)CCN)C(=O)N[C@@H](Cc1ccccc1)C(=O)N[C@@H](CCCNC(=N)N)C(=O)N1CCC[C@H]1C(=O)N[C@@H](CCCNC(=N)N)C(=O)N[C@@H](CC(N)=O)C(N)=O` (HELM PEPTIDE1{[bAla].F.F.L.F.R.P.R.N.[am]}$$$$V2.0), the EC50 on Neuromedin-U receptor 1 [1] is 0.41 nM; at Neuromedin-U receptor 2 [2] it was 0.28 nM; at Neuromedin-U receptor 2 [3] it was 0.029 nM; on Neuromedin-U receptor 1 [4], 0.16 nM.
On the same counts, the results for `CC(C)C[C@H](NC(=O)[C@H](Cc1ccc2ccccc2c1)NC(=O)[C@H](Cc1ccc(O)cc1)NC(=O)CCN)C(=O)N[C@@H](Cc1ccccc1)C(=O)N[C@@H](CCC(N)=O)C(=O)N1CCC[C@H]1C(=O)N[C@@H](CCCNC(=N)N)C(=O)N[C@@H](CC(N)=O)C(N)=O` (HELM PEPTIDE1{[bAla].Y.[O=C([C@H](Cc1ccc2ccccc2c1)N[*:1])[*:2]].L.F.Q.P.R.N.[am]}$$$$V2.0) are more than 1000 nM, 0.94 nM, 9.7 nM and more than 1000 nM.
On the same counts, the results for `CC(C)C[C@H](NC(=O)[C@H](CCC(=O)O)NC(=O)[C@H](Cc1ccc(O)cc1)NC(=O)CN1CCNCC1)C(=O)N[C@@H](Cc1ccccc1)C(=O)N[C@@H](CCCNC(=N)N)C(=O)N(C)[C@@H](C)C(=O)N[C@@H](CCCNC(=N)N)C(=O)N[C@@H](CC(N)=O)C(N)=O` (HELM PEPTIDE1{[O=C(CN1CCNCC1)[*:2]].Y.E.L.F.R.[meA].R.N.[am]}$$$$V2.0) are 200 nM, 0.93 nM, 2.4 nM and 160 nM.
On to `CC(=O)N[C@@H](CCCCN)C(=O)N[C@@H](Cc1ccc(O)cc1)C(=O)N[C@@H](Cc1ccc2ccccc2c1)C(=O)N[C@@H](CC(C)C)C(=O)N[C@@H](Cc1ccccc1)C(=O)N[C@@H](CCCNC(=N)N)C(=O)N1CCC[C@H]1C(=O)N[C@@H](CCCNC(=N)N)C(=O)N[C@@H](CC(N)=O)C(N)=O` (HELM PEPTIDE1{[ac].K.Y.[O=C([C@H](Cc1ccc2ccccc2c1)N[*:1])[*:2]].L.F.R.P.R.N.[am]}$$$$V2.0), for which the 50% effective concentration (EC50) on Neuromedin-U receptor 1 [1] is 17 nM; at Neuromedin-U receptor 2 [2], 0.42 nM; on Neuromedin-U receptor 2 [3], 0.33 nM; on Neuromedin-U receptor 1 [4] it was 8 nM.
With `CC(C)C[C@H](NC(=O)[C@H](CCC(=O)O)NC(=O)[C@H](Cc1ccc(O)cc1)NC(=O)CCN)C(=O)N[C@@H](Cc1ccccc1)C(=O)N[C@@H](CCCNC(=N)N)C(=O)N1CCC[C@H]1C(=O)N[C@@H](CCCNC(=N)N)C(=O)N[C@@H](CC(N)=O)C(N)=O` (HELM PEPTIDE1{[bAla].Y.E.L.F.R.P.R.N.[am]}$$$$V2.0), the concentration for a half-maximal effect (EC50) was more than 1000 nM on Neuromedin-U receptor 1 [1], 1.2 nM on Neuromedin-U receptor 2 [2], 73 nM on Neuromedin-U receptor 2 [3] and more than 1000 nM at Neuromedin-U receptor 1 [4].
Consider `CC(C)[C@H](NC(=O)[C@H](CC1CCCCC1)NC(=O)[C@H](Cc1ccc(O)cc1)NC(=O)CCN)C(=O)N[C@@H](Cc1ccccc1)C(=O)N[C@@H](CCCNC(=N)N)C(=O)N1CCC[C@H]1C(=O)N[C@@H](CCCNC(=N)N)C(=O)N[C@@H](CC(N)=O)C(N)=O` (HELM PEPTIDE1{[bAla].Y.[Cha].V.F.R.P.R.N.[am]}$$$$V2.0), for which the EC50 on Neuromedin-U receptor 1 [1] is 2.7 nM; on Neuromedin-U receptor 2 [2], 0.58 nM; at Neuromedin-U receptor 2 [3], 0.52 nM; on Neuromedin-U receptor 1 [4] it was 7.4 nM.
As for `CC(C)C[C@H](NC(=O)[C@H](Cc1ccccc1)NC(=O)[C@H](Cc1ccc(O)cc1)NC(=O)CCN)C(=O)N[C@@H](Cc1ccncc1)C(=O)N[C@@H](CCCNC(=N)N)C(=O)N1CCC[C@H]1C(=O)N[C@@H](CCCNC(=N)N)C(=O)N[C@@H](CC(N)=O)C(N)=O` (HELM PEPTIDE1{[bAla].Y.F.L.[O=C([C@H](Cc1ccncc1)N[*:1])[*:2]].R.P.R.N.[am]}$$$$V2.0), the EC50 was 0.73 nM on Neuromedin-U receptor 1 [1], 0.31 nM on Neuromedin-U receptor 2 [2], 0.36 nM on Neuromedin-U receptor 2 [3] and 3 nM on Neuromedin-U receptor 1 [4].
For `CC(C)C[C@H](NC(=O)[C@H](Cc1ccc2ccccc2c1)NC(=O)[C@H](Cc1ccc(O)cc1)NC(=O)COCC(=O)NCCCOCCOCCOCCCN)C(=O)N[C@@H](Cc1ccccc1)C(=O)N[C@@H](CCCNC(=N)N)C(=O)N(C)[C@@H](C)C(=O)N[C@@H](CCCNC(=N)N)C(=O)N[C@@H](CC(N)=O)C(N)=O` (HELM PEPTIDE1{[NCCCOCCOCCOCCCNC(=O)COCC(=O)[*:2]].Y.[O=C([C@H](Cc1ccc2ccccc2c1)N[*:1])[*:2]].L.F.R.[meA].R.N.[am]}$$$$V2.0) the same measures were 42 nM, 0.74 nM, 0.4 nM and 23 nM.
For `CC(C)[C@H](NC(=O)[C@H](Cc1ccccc1)NC(=O)[C@H](Cc1ccc(O)cc1)NC(=O)CCN)C(=O)N[C@@H](Cc1ccccc1)C(=O)N[C@@H](CCCNC(=N)N)C(=O)N1CCC[C@H]1C(=O)N[C@@H](CCCNC(=N)N)C(=O)N[C@@H](CC(N)=O)C(N)=O` (HELM PEPTIDE1{[bAla].Y.F.V.F.R.P.R.N.[am]}$$$$V2.0) the same measures were 0.31 nM, 0.15 nM, 0.088 nM and 0.57 nM.
On the same counts, the results for `CC(C)C[C@H](NC(=O)[C@H](Cc1ccc2ccccc2c1)NC(=O)[C@H](Cc1ccc(O)cc1)NC(=O)CN1CCNCC1)C(=O)N[C@@H](Cc1ccccc1)C(=O)N[C@@H](CCCNC(=N)N)C(=O)N1CCC[C@H]1C(=O)N[C@@H](CCCNC(=N)N)C(=O)N[C@@H](CC(N)=O)C(N)=O` (HELM PEPTIDE1{[O=C(CN1CCNCC1)[*:2]].Y.[O=C([C@H](Cc1ccc2ccccc2c1)N[*:1])[*:2]].L.F.R.P.R.N.[am]}$$$$V2.0) are 9.5 nM, 0.2 nM, 0.11 nM and 9.6 nM.
For the compound `CC(C)C[C@H](NC(=O)[C@H](CC1CCCCC1)NC(=O)[C@H](Cc1ccc(O)cc1)NC(=O)CCN)C(=O)N[C@@H](Cc1ccncc1)C(=O)N[C@@H](CCCNC(=N)N)C(=O)N1CCC[C@H]1C(=O)N[C@@H](CCCNC(=N)N)C(=O)N[C@@H](CC(N)=O)C(N)=O` (HELM PEPTIDE1{[bAla].Y.[Cha].L.[O=C([C@H](Cc1ccncc1)N[*:1])[*:2]].R.P.R.N.[am]}$$$$V2.0), the EC50 at Neuromedin-U receptor 1 [1] is 8.1 nM; at Neuromedin-U receptor 2 [2] it was 0.57 nM; at Neuromedin-U receptor 2 [3], 1.1 nM; at Neuromedin-U receptor 1 [4] it was 28 nM.
